Screening results: PubChem, several laboratories
Rows were chosen to be rich in hits. Some 1% of all compounds tested hit in one or more screens of this group.
TLR4 MyD88 comp: inhibitors of TLR4-MyD88 association in cells, primary screen, cell-based, HeLa CL3-4, BLA complementation, FRET ratio; actives 0.18% (n = 200,000); inhibition, % at 8.4 µM; HeLa CL3-4 TLR4/MyD88 BLA complementation; Toll-like receptor 4 (Homo sapiens) + Myeloid differentiation primary response protein …; in the data active = inhibition above about 25%;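 also: 0% = vehicle and 100% = reference inhibitor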
Target sequence (O00206 whole entry, looked up): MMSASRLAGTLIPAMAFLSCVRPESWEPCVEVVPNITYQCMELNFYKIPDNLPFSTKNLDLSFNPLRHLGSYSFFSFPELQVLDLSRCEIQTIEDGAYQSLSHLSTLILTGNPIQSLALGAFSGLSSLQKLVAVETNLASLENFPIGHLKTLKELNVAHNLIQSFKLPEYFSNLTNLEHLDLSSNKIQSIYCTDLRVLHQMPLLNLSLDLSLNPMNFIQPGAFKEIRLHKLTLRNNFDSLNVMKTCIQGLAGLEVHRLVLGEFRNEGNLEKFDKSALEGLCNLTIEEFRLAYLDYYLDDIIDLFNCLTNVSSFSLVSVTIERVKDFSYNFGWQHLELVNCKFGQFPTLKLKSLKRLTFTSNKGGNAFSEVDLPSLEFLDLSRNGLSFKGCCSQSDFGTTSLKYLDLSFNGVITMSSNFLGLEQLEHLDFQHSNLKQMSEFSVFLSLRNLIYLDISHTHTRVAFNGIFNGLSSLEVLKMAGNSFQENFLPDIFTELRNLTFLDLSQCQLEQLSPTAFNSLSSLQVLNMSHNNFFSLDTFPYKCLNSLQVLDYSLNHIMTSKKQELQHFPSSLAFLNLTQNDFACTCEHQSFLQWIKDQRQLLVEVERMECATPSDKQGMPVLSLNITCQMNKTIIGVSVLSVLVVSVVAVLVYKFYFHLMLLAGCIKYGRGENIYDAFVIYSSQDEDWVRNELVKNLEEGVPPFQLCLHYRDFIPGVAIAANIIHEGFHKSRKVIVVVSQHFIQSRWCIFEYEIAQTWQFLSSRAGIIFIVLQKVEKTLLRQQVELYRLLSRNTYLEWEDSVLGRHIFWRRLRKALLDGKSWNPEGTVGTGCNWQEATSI
Target sequence (Q99836 whole entry, looked up): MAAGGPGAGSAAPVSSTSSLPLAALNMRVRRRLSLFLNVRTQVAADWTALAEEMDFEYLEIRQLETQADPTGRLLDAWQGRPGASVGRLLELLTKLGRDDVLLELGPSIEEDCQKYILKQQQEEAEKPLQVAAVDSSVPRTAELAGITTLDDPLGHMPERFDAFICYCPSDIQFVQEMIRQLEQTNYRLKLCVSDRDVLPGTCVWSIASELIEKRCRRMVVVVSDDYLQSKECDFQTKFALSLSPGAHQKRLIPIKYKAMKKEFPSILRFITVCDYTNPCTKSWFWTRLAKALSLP
b-catenin transl: modulators of beta-catenin nuclear translocation, primary screen, imaging, HeLa cells, immunofluorescence, high-content. nuclear translocation activity, % at 5 µM. actives 0.3% (n = 190,000). AID 1665, 2009;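 active = nuclear translocation activity above 50% at 5 µM, with a well cell count of 50 or more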;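 also: per-cell ratio of nuclear to cytoplasmic median beta-catenin stain intensity; plate controls were DMSO negative control for no effect and GSK-3 inhibitor IX positive control for full effect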
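Test system: human HeLa cell line; Doses: 5 µM primary, 0.02–20 µM confirmation; Incubation: 24 h compound exposure, 37°C; Detection: beta-catenin immunofluorescence imaging with DAPI; Read-out: beta-catenin nuclear/cytoplasmic ratio, % activation.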
NOD2-RIPK2 inh: NOD2-RIPK2 binding disruptors in cells, primary screen, fluorescence, CHO cells, BLA complementation; inhibition, % at 4.98 µM; AID 624267, 2012; CCF4 ratio; actives 0.38% (n = 360,000); in the data active = inhibition above about 21%;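 also: 0% = vehicle only and 100% = reference blocker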
TLR9-MyD88 block: inhibitors of TLR9-MyD88 association in cells, primary screen, cell-based, CHO, BLA complementation, fluorescence; Toll-like receptor 9 (Homo sapiens) + Myeloid differentiation primary response protein …; CCF4 FRET ratio; inhibition, % at 4.98 µM; actives 0.21% (n = 340,000); AID 504734, 2011;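 active = inhibition above the mean over all tested compounds plus 3 SD, cut at about 21% in these data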;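 also: 0% = DMSO only wells and 100% = clavulanate BLA inhibitor control wells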
Hsp70 activator: Hsp70 transcriptional activators, primary screen, cell-based, HeLa, Hsp70 promoter luciferase, luminescence, 10 µM; AID 1203, 2008; HeLa Hsp70 promoter luciferase reporter; scaled: vehicle 0, proteasome-inhibitor control 100%; activation, % at 10 µM; actives 0.04% (n = 200,000);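 active = activation above the mean across all tested compounds plus 3 SD, cutoff set per campaign, cut at about 5.5% in these data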;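 also: 100% = MG132 at 30 µM as the positive control and 0% = DMSO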
MT stabilizer: microtubule stabilizers in HeLa cells, primary screen, imaging, high-content imaging | AID 2205, 2009 | HeLa tubulin immunostaining HCS, 24 h; share of cells brighter than vehicle mean+2SD | actives 0.83% (n = 200,000) | % tubulin-high responders, % at 10 µM;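 active = plate Z-score above 3 for both tubulin-high and condensed-nucleus cell shares, with cell loss under 80%, at 10 µM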;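 also: anti alpha tubulin signal scored within the nucleus-defined area of each cell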
NOD2 RIPK2 conf: NOD2-RIPK2 binding disruptors, retest, confirmation, fluorescence, CHO cells, BLA complementation, triplicate; shares compounds with NOD2-RIPK2 inh; CCF4 FRET; inhibition, % at 4.98 µM; actives 70% (n = 1,200);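 active = mean inhibition across replicates above a set limit taken from the earlier primary screen, cut at about 21% in these data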;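 also: 0% = DMSO-only wells and the high end = clavulanate BLA-blocked wells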
NOD2 BLA counter: counter-screen for NOD2-RIPK2 interaction inhibitors: BLA reporter; shares compounds with NOD2-RIPK2 inh; CHO BLA reporter, CCF4 FRET ratio, counterscreen; inhibition, % at 4.98 µM; actives 57% (n = 1,200);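 active = mean inhibition above the low-control mean inhibition plus three low-control SD, cut at about 11% in these data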;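 also: 0% = DMSO only wells and 100% = clavulanate high control wells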
The depositor's hits bear a star; . = no result shown.

SMILES	TLR4 MyD88 comp	b-catenin transl	NOD2-RIPK2 inh	TLR9-MyD88 block	Hsp70 activator	MT stabilizer	NOD2 RIPK2 conf	NOD2 BLA counter
CC(C)(C)c1ccc(C(=O)N2CCC2(C)C(=O)Nc2cccc(C#N)c2)cc1 (stereo unspecified)	.	.	8.6	.	.	.	.	.
Cc1cccc(C)c1NC(=O)C(c1ccc(-c2ccccc2)cc1)n1c(=O)c(-c2cc3ccccc3[nH]2)nc2ccccc21 (stereo unspecified)	.	.	42.5*	.	.	.	39.2*	65.8*
N#Cc1c(-c2ccccc2)cc(C2CC2)nc1N	9.1	-2.6	-3.5	4.7	-0.3	3.8	.	.
O=C(Nc1ccc(F)cc1)c1nn(-c2ccccc2)c(=O)cc1Cl	5.9	-0.3	36.3*	6.8	0.4	4.9	39.8*	5.3
O=C(COc1ccccc1Cl)Nc1ccc2c(c1)C(=O)NC2=O	.	.	-2.7	-9.9	.	.	.	.
[O-][n+]1ccccc1/C=C/c1ccccc1	.	.	0.2	0.9	.	.	.	.
O=Nc1c(O)n(Cc2ccc(Cl)cc2)c2ccccc12	3.3	-0.7	22.5*	20.1	-0.3	1.3	22.1*	16.9*
CC(=O)c1ccc(S(=O)(=O)N(C)CCCC(=O)NCc2ccc3c(c2)OCO3)cc1	.	.	-4.0	-2.3	.	.	.	.
O=C(Nc1ccc2c(c1)OCCO2)C(c1ccc(C(F)(F)F)cc1)n1c(=O)c(-c2cc3ccccc3[nH]2)nc2ccccc21 (stereo unspecified)	.	.	47.9*	.	.	.	44.2*	65.5*
O=C(Nc1ccccc1)C1=C[C@@H](c2ccc(C(F)(F)F)cc2)C[C@@H](OCc2ccc(CO)cc2)O1	-0.8	2.4	21.7*	-3.6	-0.4	1.2	0.4	3.5
C=CCC1(O)C(=O)Nc2ccccc21 (stereo unspecified)	8.5	-1.2	-9.7	-2.2	-0.2	1.3	.	.
O=C(CN(c1cccc(C(F)(F)F)c1)S(=O)(=O)c1ccc(Cl)c([N+](=O)[O-])c1)NCc1ccc(F)cc1	6.8	1.0	23.3*	5.9	-0.2	2.5	28.9*	-1.5
C[C@H]1CN([C@@H](C)CO)C(=O)c2cc(C#CCC3CCCC3)cnc2O[C@@H]1CN(C)C(=O)CC1CC1	.	.	-7.8	-6.8	.	.	.	.
COc1ccccc1NC(=O)CC(=O)CSc1nnc(-c2ccc(C)cc2)n1-c1ccccc1	-5.3	0.2	-6.3	-5.1	-0.3	2.8	.	.
CN1C(=O)CCC(CCC(=O)O)(c2ccccc2O)C1=O (stereo unspecified)	.	.	7.2	-2.2	.	.	.	.
Cc1ccc(NC(=O)c2cc(-c3ccccc3)nn2-c2ccccc2)cc1	-4.2	0.1	-2.8	-15.6	-0.1	2.6	.	.
N#CC(=C1C=CC(=NO)C(Cl)=C1)c1ccc(Cl)cc1	.	.	42.2*	8.4	.	.	26.2*	22.6*
COc1ccc(-n2c(SCC(=O)Nc3sc4c(c3C#N)CCCC4)nnc2-c2ccccc2OC)cc1	8.7	-3.0	2.4	-5.4	-0.3	3.5	.	.
CCO[C@@H]1OC(C(=O)NCc2ccccc2)=C[C@H](c2ccc(C(F)(F)F)cc2)[C@H]1CCCO	-5.7	-2.1	2.6	-2.7	-0.4	2.8	.	.
O=c1oc2cc(O)ccc2cc1-c1nc2ccccc2o1	.	.	56.9*	.	.	.	54.2*	68.5*
C/C(=N\NC(=S)NC1CCCCC1)c1cccc(Br)c1	2.1	1.3	32.3*	-3.8	-0.3	7.3	-1.8	-2.7
O=[N+]([O-])/C=C\c1ccc(N2CCOCC2)cc1	.	.	44.8*	5.3	.	.	43.0*	-4.8
CCOC(=O)c1[nH]c2ccc(OC)cc2c1NC(=O)OC	-22.6	-3.4	-11.0	-1.9	-0.2	2.9	.	.
Cc1cccc(C)c1N1CCN(C(c2cc3ccccc3o2)c2nnnn2C(C)(C)C)CC1 (stereo unspecified)	.	.	21.4*	.	.	.	-4.2	-5.3
CCOC(=O)[C@]12CCC=C1N(Cc1ccco1)C(=O)[C@H](CC(=O)NCCC(C)C)C2	.	.	-3.8	.	.	.	.	.
CC(C)(C)c1cc(C(=O)CCN2CCOCC2)cc(C(C)(C)C)c1O	.	.	48.5*	5.9	.	.	3.6	-2.3
Cc1ccc(S(=O)(=O)NCCc2ccncc2)cc1[N+](=O)[O-]	.	.	-10.9	2.9	.	.	.	.
